In data set [1] the test system is Mustela putorius furo. Description: In vivo Myocardial MRI signal intensity (MRI IE)in ferrets induced by the compound at 50 umol/kg was measured at 0-10 min. The data set is classed as functional, Myocardium. The method, boiled down:
(§1)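 Ferrets received a bolus of 50 µmol/kg Gd complex. BAE and ABE were given as water-soluble pH 7 solutions; ABE used a 1.2-fold ligand excess and 10 mM Gd. BPE, BBE, BHE and BME were given in lecithin/cholesterol liposomes in 0.9% saline/20 mM HEPES pH 7.4. Myocardial signal was read on 1.5 T MRI (head coil) against an agarose phantom and compared with pre-agent control images. Imaging ran over 3 h.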

The subject of data set [2] is Mustela putorius furo. Description: In vivo Myocardial MRI signal intensity (MRI IE)in ferrets induced by the compound at 50 umol/kg was measured at 30-60 min. Format: functional, Myocardium. In a few lines: as §1
A short description of data set [3]: Aqueous solubility of the compound. Format: physicochemical. The conditions noted are these: water; read-out: S. In a few lines: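 Gd–ligand 1:1 complexes were made from GdCl3 in water at pH 7.0 over a series of nominal concentrations around the expected precipitation point. Experimental concentration was taken as ΔR1(observed)/ρ1. ρ1 came from one well-dissolved sample whose Gd was measured by ICP-OES.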

Data set [4] has as its system Mustela putorius furo. Description: In vivo Myocardial MRI signal intensity (MRI IE)in ferrets induced by the compound at 50 umol/kg was measured at 180 min. The data set is classed as functional, Myocardium. The method, boiled down: as §1
Data set [5] concerns Mustela putorius furo. Description: In vivo Myocardial MRI signal intensity (MRI IE)in ferrets induced by the compound at 50 umol/kg was measured at 180 min. Format: functional, Myocardium. In a few lines: as §1

Converted amounts (≈) assume the structure as drawn.

As for `CCCC(=O)OCCN(CCN(CCOC(C)=O)CC(=O)N(CC(=O)O)CC(=O)O)CC(=O)N(CC(=O)O)CC(=O)O`, the IE in the data set on Mustela putorius furo [1] is 42.8%; in the data set with Mustela putorius furo [2] it was 43.6%; in the data set with Mustela putorius furo [4] it was 38.5%. In data set [3], the solubility worked out at 25 mM (≈ 15200 µg/mL).

For `CCCCCC(=O)OCCN(CCN(CCOC(=O)CCCCC)CC(=O)N(CC(=O)O)CC(=O)O)CC(=O)N(CC(=O)O)CC(=O)O`, the IE was 32.3% in the data set on Mustela putorius furo [1], 41.7% in the data set with Mustela putorius furo [2] and 30.1% in the data set with Mustela putorius furo [4]. Moreover, in data set [3], the solubility was determined as 0.5 mM (≈ 345 µg/mL).

Turning to `CCCC(=O)OCCN(CCN(CCOC(=O)CCC)CC(=O)N(CC(=O)O)CC(=O)O)CC(=O)N(CC(=O)O)CC(=O)O`, the IE was 53.1% with Mustela putorius furo [1], 52.1% in the data set with Mustela putorius furo [2] and 39.3% in the data set with Mustela putorius furo [4]. The solubility in data set [3] came to 5 mM (≈ 3170 µg/mL).

In the case of `CC(=O)OCCN(CCN(CCOC(C)=O)CC(=O)N(CC(=O)O)CC(=O)O)CC(=O)N(CC(=O)O)CC(=O)O`, the figures for the IE with Mustela putorius furo [5], in the data set on Mustela putorius furo [1] and in the data set with Mustela putorius furo [2] were 10.1%, 87.2% and 10.1%, respectively. Also, the solubility in data set [3] turned out to be 30 mM (≈ 17400 µg/mL).

Regarding `CCCCCCCCCCCCCC(=O)OCCN(CCN(CCOC(=O)CCCCCCCCCCCCC)CC(=O)N(CC(=O)O)CC(=O)O)CC(=O)N(CC(=O)O)CC(=O)O`, the IE is 55.2% with Mustela putorius furo [1], 67.2% in the data set on Mustela putorius furo [2] and 65.2% in the data set on Mustela putorius furo [4]. Further, the solubility in data set [3] was 0.015 mM (≈ 13.7 µg/mL).

As to `CCC(=O)OCCN(CCN(CCOC(=O)CC)CC(=O)N(CC(=O)O)CC(=O)O)CC(=O)N(CC(=O)O)CC(=O)O`, the figures for the IE with Mustela putorius furo [1], in the data set on Mustela putorius furo [2] and with Mustela putorius furo [4] were 34.6%, 38.4% and 47.2%, respectively. In addition, in data set [3], the solubility is 7 mM (≈ 4250 µg/mL).

These data come from ChEMBL document CHEMBL1132175, “Synthesis and in vivo evaluation of new contrast agents for cardiac MRI” (J Med Chem, 1999).
